MrgX1 antag – antagonists of human MrgX1 receptor. Q96LB2. MRGX1-HEK293 calcium flux, Fluo-4, BAM8-22 antagonism; hits give low values. B-score at 10 µM. 1.3% of 310,000 active. AID 588676;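 active = calcium-response B-score plate-corrected more than 3 library SD below zero, starting fluorescence within 5 deviations, no agonist response on first addition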;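 note: peak minus trough fluorescence over baseline after final BAM8-22 challenge near maximal dose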
Target sequence (Q96LB2 whole entry, looked up): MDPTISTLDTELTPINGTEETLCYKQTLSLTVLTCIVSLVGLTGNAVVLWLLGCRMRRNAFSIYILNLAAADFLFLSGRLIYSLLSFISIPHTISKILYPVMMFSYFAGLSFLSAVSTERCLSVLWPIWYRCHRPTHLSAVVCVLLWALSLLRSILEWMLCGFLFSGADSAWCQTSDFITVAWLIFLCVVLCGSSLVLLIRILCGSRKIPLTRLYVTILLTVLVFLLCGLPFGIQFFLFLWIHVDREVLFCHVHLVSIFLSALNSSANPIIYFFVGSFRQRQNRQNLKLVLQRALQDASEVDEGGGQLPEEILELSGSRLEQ
RGS4 block – human RGS4 inhibition; P49798; HEK293 M3R/RGS4 inducible, Fluo-4 calcium flux; hits give high values; triggered by carbachol at its EC20; B-score at 10 µM; 0.45% of 310,000 active; AID 463165;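 active = B-score, a plate-corrected calcium signal, over three deviations above library mean, with baseline fluorescence within five deviations of library mean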;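 note: RGS4 expression induced by doxycycline in cells with stable M3 receptor; B-score is computed from the integrated fluorescence ratio over baseline after carbachol; higher B-score means a larger calcium signal and so more RGS4 inhibition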
Target sequence (P49798 whole entry, looked up): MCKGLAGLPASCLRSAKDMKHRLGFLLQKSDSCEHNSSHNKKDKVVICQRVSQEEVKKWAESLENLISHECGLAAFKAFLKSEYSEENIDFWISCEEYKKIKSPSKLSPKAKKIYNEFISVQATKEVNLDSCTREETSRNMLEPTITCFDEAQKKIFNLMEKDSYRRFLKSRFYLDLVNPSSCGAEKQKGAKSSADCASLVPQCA
MrgX1 agonist – agonists of human MrgX1 receptor; B-score at 10 µM; 0.44% of 310,000 active; Q96LB2; MrgX1-HEK293 cells, Fluo-4 calcium fluorescence, agonist mode; hits give high values;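 active = calcium response B-score plate-corrected fluorescence ratio at least 3 library SD, with starting fluorescence B-score inside 5 SD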
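Assay system: MrgX1-expressing HEK293 cells / Amount: fifteen thousand cells per well / Doses: test compound in the initial addition of three / Timing: cells plated overnight, dye loaded 0.5 h 37 °C, 0.5 h room temperature / Technique: kinetic calcium dye fluorescence, Fluo-4 NW / Control set: positive and negative controls per plate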
MrgX1 allo act – allosterically activates human MrgX1 receptor signaling; Q96LB2; MrgX1-HEK293, Fluo-4 calcium flux, FDSS; hits give high values; B-score at 10 µM; 0.63% of 310,000 active; AID 588675;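 active = plate-corrected calcium response at least 3 library SD above typical, normal starting fluorescence, not activating the receptor alone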;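 note: compound read alongside a low EC10 to EC30 dose of BAM8-22 agonist; peak minus trough fluorescence over baseline measured at the second addition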
RGS4 act – potentiators or activators of RGS4; HEK293 M3R/inducible RGS4, carbachol calcium flux Fluo4; hits give low values; AID 463111; 0.92% of 310,000 active; B-score at 10 µM;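 active = B-score of the integrated calcium signal more than 4 SD below the library mean, with starting fluorescence not abnormally high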;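 note: negative B-score means reduced calcium response which marks RGS4 activation or potentiation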
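test system = M3R-expressing HEK293 line, RGS4 induced by doxycycline | probe or stimulus = carbachol at ECmax as muscarinic agonist stimulus | timing = dye loading 30 min 37 °C, buffer rest 30 min RT | signal = calcium dye Fluo4 fluorescence | evaluation = B score from integrated fluorescence ratio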
MrgX1 PAM conf – confirmation of human MrgX1 receptor positive allosteric modulators. MrgX1-HEK293, Fluo-4 calcium fluorescence, FDSS. shares compounds with MrgX1 allo act. AID 602413. 13% of 1,200 active. activation (ratio percentage), % at 10 µM;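 active = ratio at least 3 SD above the weak peptide control, stable starting fluorescence, no direct agonism earlier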;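 note: compound followed by low BAM8-22 agonist challenge near EC20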
HEK293 Ca flux – MrgX1 antagonist counter-screen hit in parental HEK293 cells; shares compounds with MrgX1 antag; Fluo-4 calcium fluorescence, FDSS; fluorescence ratio F(max-min)/F0 at 10 µM; 2% of 4,000 active; AID 624111;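 active = duplicate-averaged calcium fluorescence ratio at least three times the standard deviation of buffer wells, a nonspecific response in parental cells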
HEK293 Ca counter – activity in parental HEK293 cells without MrgX1. 0.4% of 4,000 active. AID 624114. fluorescence ratio F(max-min)/F0 at 10 µM. parental HEK293 calcium flux, Fluo-4 fluorescence ratio; hits give high values. shares compounds with MrgX1 antag;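 active = calcium fluorescence ratio, averaged over duplicates, at least 3 SD of the buffer-well ratio, meaning a nonspecific response in receptor-free cells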;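 note: untransfected parental HEK293 lacking MrgX1 used as counterscreen for MrgX1 allosteric activators; fluorescence change taken during the second addition on a kinetic imager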
HEK293 Ca cntr2 – MrgX1 activator counter-screen hit in parental HEK293 cells | fluorescence ratio F(max-min)/F0 at 10 µM | 8.7% of 4,000 active | shares compounds with MrgX1 antag | Fluo-4 calcium fluorescence (FDSS); hits give high values;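 active = calcium fluorescence ratio at least three times the spread of buffer wells, meaning a non-specific response in parental cells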
* = called active by the depositor. Sampled rows, rich in hits. Any-hit rate of the full collection: about 3.5%.

What do the screens show for `COc1cccc(-n2nnnc2SCC(=O)Nc2ccccc2OC)c1`?
MrgX1 antag: inactive; RGS4 block: inactive; MrgX1 agonist: inactive; MrgX1 allo act: inactive; RGS4 act: inactive

What do the screens show for `CCOC(=O)/C(C(=Nc1ccccc1)Nc1ccccc1)=C(\C)O`?
MrgX1 antag: inactive; RGS4 block: inactive; MrgX1 agonist: inactive; MrgX1 allo act: 7.7*; RGS4 act: inactive; MrgX1 PAM conf: inactive; HEK293 Ca flux: inactive; HEK293 Ca counter: inactive; HEK293 Ca cntr2: inactive

What do the screens show for `Cc1cc(Cl)ccc1OC(C)C(=O)NNC(=O)C1CCCCC1C(=O)O` (configuration not stated)?
MrgX1 antag: inactive; RGS4 block: inactive; MrgX1 agonist: inactive; MrgX1 allo act: inactive; RGS4 act: inactive

What do the screens show for `Cc1nc2cc(Cl)ccc2n1-c1ccccc1`?
MrgX1 antag: inactive; RGS4 block: inactive; MrgX1 agonist: inactive; MrgX1 allo act: 16*; RGS4 act: inactive; MrgX1 PAM conf: inactive; HEK293 Ca flux: inactive; HEK293 Ca counter: inactive; HEK293 Ca cntr2: inactive

How did CC(C)=CCc1c(C)nc2ccccc2c1C(=O)O do in these assays?
MrgX1 antag: inactive; RGS4 block: inactive; MrgX1 agonist: inactive; MrgX1 allo act: 11*; RGS4 act: inactive; MrgX1 PAM conf: inactive; HEK293 Ca flux: inactive; HEK293 Ca counter: inactive; HEK293 Ca cntr2: inactive

Results for Cc1ccc(Cn2ccnc2C(=O)Nc2ccccc2)cc1 ?
MrgX1 antag: inactive; RGS4 block: inactive; MrgX1 agonist: inactive; MrgX1 allo act: 9.7*; RGS4 act: inactive; MrgX1 PAM conf: inactive; HEK293 Ca flux: inactive; HEK293 Ca counter: inactive; HEK293 Ca cntr2: inactive

What do the screens show for `CN(C)S(=O)(=O)c1cccc(C(=O)NCCCn2ccnc2)c1`?
MrgX1 antag: inactive; RGS4 block: inactive; MrgX1 agonist: inactive; MrgX1 allo act: inactive; RGS4 act: inactive

What do the screens show for `O=C(COc1ccc(Cl)cc1Cl)NCCC1=CCCCC1`?
MrgX1 antag: inactive; RGS4 block: inactive; MrgX1 agonist: inactive; MrgX1 allo act: 16*; RGS4 act: inactive; MrgX1 PAM conf: 5.0%*; HEK293 Ca flux: inactive; HEK293 Ca counter: inactive; HEK293 Ca cntr2: inactive

Results for COc1ccccc1NS(=O)(=O)c1cc(-c2cnc(C3CC3)o2)ccc1C ?
MrgX1 antag: inactive; RGS4 block: inactive; MrgX1 agonist: inactive; MrgX1 allo act: 14*; RGS4 act: inactive; MrgX1 PAM conf: inactive; HEK293 Ca flux: inactive; HEK293 Ca counter: inactive; HEK293 Ca cntr2: inactive

What do the screens show for `COc1ccc(-c2nnc(NC(=O)c3ccc(S(=O)(=O)N4COCC4(C)C)cc3)o2)cc1`?
MrgX1 antag: inactive; RGS4 block: inactive; MrgX1 agonist: inactive; MrgX1 allo act: 7*; RGS4 act: inactive; MrgX1 PAM conf: inactive; HEK293 Ca flux: inactive; HEK293 Ca counter: inactive; HEK293 Ca cntr2: inactive

What do the screens show for `Cc1ccc(Nc2ncnc3sccc23)c(C)c1`?
MrgX1 antag: inactive; RGS4 block: inactive; MrgX1 agonist: inactive; MrgX1 allo act: 8*; RGS4 act: inactive; MrgX1 PAM conf: inactive; HEK293 Ca flux: inactive; HEK293 Ca counter: inactive; HEK293 Ca cntr2: inactive

Results for COc1cccc(NC(=O)CSc2nc3c(sc4ccccc43)c(=O)n2CCN(C)C)c1 ?
MrgX1 antag: inactive; RGS4 block: inactive; MrgX1 agonist: inactive; MrgX1 allo act: 7.5*; RGS4 act: inactive; MrgX1 PAM conf: inactive; HEK293 Ca flux: inactive; HEK293 Ca counter: inactive; HEK293 Ca cntr2: inactive

Results for NC(=O)CN1C(=O)C(O)(CC(=O)/C=C\c2ccc3c(c2)OCO3)c2ccccc21 (configuration not stated) ?
MrgX1 antag: inactive; RGS4 block: inactive; MrgX1 agonist: inactive; MrgX1 allo act: inactive; RGS4 act: inactive

Results for Cc1ccc(-n2c(C)c3c(C)nnc(C)c3c2C)cc1N ?
MrgX1 antag: inactive; RGS4 block: inactive; MrgX1 agonist: inactive; MrgX1 allo act: 22*; RGS4 act: inactive; MrgX1 PAM conf: inactive; HEK293 Ca flux: inactive; HEK293 Ca counter: inactive; HEK293 Ca cntr2: inactive

What do the screens show for `C=C(C)Cn1c(-c2ccc(OC)cc2)nc2ccccc21`?
MrgX1 antag: inactive; RGS4 block: inactive; MrgX1 agonist: inactive; MrgX1 allo act: 7*; RGS4 act: inactive; MrgX1 PAM conf: inactive; HEK293 Ca flux: inactive; HEK293 Ca counter: inactive; HEK293 Ca cntr2: inactive

How did COc1ccccc1NC(=O)c1ccc(NS(=O)(=O)c2ccc(F)c(F)c2F)cc1 do in these assays?
MrgX1 antag: inactive; RGS4 block: inactive; MrgX1 agonist: inactive; MrgX1 allo act: 36*; RGS4 act: inactive; MrgX1 PAM conf: 28%*; HEK293 Ca flux: inactive; HEK293 Ca counter: inactive; HEK293 Ca cntr2: inactive

Results for C=CCn1c(SCC(=O)N2CCc3ccccc3C2)nc2sc(CC)cc2c1=O ?
MrgX1 antag: inactive; RGS4 block: inactive; MrgX1 agonist: inactive; MrgX1 allo act: inactive; RGS4 act: inactive

What do the screens show for `O=[N+]([O-])c1ccc(/C([O-])=C(/C(=S)NCc2ccco2)[n+]2ccccc2)cc1`?
MrgX1 antag: inactive; RGS4 block: inactive; MrgX1 agonist: inactive; MrgX1 allo act: inactive; RGS4 act: inactive

Results for O=C1CCc2cc(S(=O)(=O)NCCC(=O)NC3CCCCC3)ccc2N1 ?
MrgX1 antag: inactive; RGS4 block: inactive; MrgX1 agonist: inactive; MrgX1 allo act: inactive; RGS4 act: inactive

Results for Cc1ccc(C(=O)N(C)c2nnc(-c3ccncc3)s2)cc1 ?
MrgX1 antag: inactive; RGS4 block: inactive; MrgX1 agonist: inactive; MrgX1 allo act: inactive; RGS4 act: inactive

What do the screens show for `Cc1ccc(C(=O)Nc2ccccc2)cc1S(=O)(=O)N1CCN(C)CC1`?
MrgX1 antag: inactive; RGS4 block: inactive; MrgX1 agonist: inactive; MrgX1 allo act: inactive; RGS4 act: inactive

Results for CCN(CC(=O)Nc1c(F)cccc1F)C(=O)c1ccc(C(F)(F)F)cc1 ?
MrgX1 antag: inactive; RGS4 block: inactive; MrgX1 agonist: inactive; MrgX1 allo act: 8.1*; RGS4 act: inactive; MrgX1 PAM conf: inactive; HEK293 Ca flux: inactive; HEK293 Ca counter: inactive; HEK293 Ca cntr2: inactive
